Measurements published in ChEMBL document CHEMBL1153887, “Cyclocondensation reaction of heterocyclic carbonyl compounds. Part XIII: synthesis and cytotoxic activity of some 3,7-diaryl-5-(3,4,5-trimethoxyphenyl)pyrazolo[4,3-e][1,2,4]triazines” (Eur J Med Chem, 2009).

Experiments:
K562 [1] = experiment: Cytotoxicity against human paclitaxel-resistant K562 cells after 72 hrs by MTT assay; assay type: functional, cell-based; settings: K562, 72 h
Procedure, shortened: (§1)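 Cells seeded at 2500–30,000 cells/well and left 24 h at 37 °C, 5% CO₂, then fourfold dilution series in duplicate for 72 h. MTT for 4 h, formazan dissolved in 10% SDS (pH 5.5), OD read at 540 nm against controls. Mean of three independent experiments.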

CCRF-CEM [2] = experiment: Cytotoxicity against human daunorubicin-resistant CEM cells after 72 hrs by MTT assay; assay type: cell-based; procedure, shortened: as §1
K562 [3] = experiment: Cytotoxicity against human K562 cells after 72 hrs by MTT assay; assay type: functional, cell-based; settings: K562, 72 h
A549 = experiment: Cytotoxicity against human A549 cells after 72 hrs by MTT assay; assay type: functional, cell-based; settings: A549, 72 h
CCRF-CEM [4] = experiment: Cytotoxicity against human CEM cells after 72 hrs by MTT assay; assay type: cell-based

| SMILES | IC50 (K562 [1]) [µM] | IC50 (CCRF-CEM [2]) [µM] | IC50 (K562 [3]) [µM] | IC50 (A549) [µM] | IC50 (CCRF-CEM [4]) [µM] |
| --- | --- | --- | --- | --- | --- |
| COc1cccc(N/N=C(\c2cc(OC)c(OC)c(OC)c2)c2nc(-c3ccc(Cl)cc3)n[nH]c2=O)c1 | 26.3 | 133 | 41.8 | 8.32 | 11.5 |
| COc1cc(Cc2nc(-c3ccc(Cl)cc3)n[nH]c2=O)cc(OC)c1OC | 24.7 | 14.6 | 9.63 | 15.8 | 12.9 |
| COc1ccc(-c2nnc3c(n2)c(-c2cc(OC)c(OC)c(OC)c2)nn3-c2ccccc2)cc1 | 203 | 114 | 166 | 78.8 | 114 |
| COc1cccc(N/N=C(\c2cc(OC)c(OC)c(OC)c2)c2nc(-c3cc(OC)c(OC)c(OC)c3)n[nH]c2=O)c1 | 22.1 | 140 | 112 | 3.38 | 7.83 |
| COc1cc(-c2nn(-c3ccccc3)c3nnc(-c4ccc(Cl)cc4)nc23)cc(OC)c1OC | 225 | 113 | 220 | 130 | 11.6 |
| COc1ccc(-c2n[nH]c(=O)c(/C(=N/Nc3ccccc3)c3cc(OC)c(OC)c(OC)c3)n2)cc1 | 31.8 | 39.8 | 18.4 | 23.7 | 9.81 |
| COc1ccc(-n2nc(-c3cc(OC)c(OC)c(OC)c3)c3nc(-c4ccc(Cl)cc4)nnc32)cc1 | 250 | 139 | 248 | 113 | 226 |
| COc1ccc(-c2nnc3c(n2)c(-c2cc(OC)c(OC)c(OC)c2)nn3-c2ccc(Cl)cc2)cc1 | 232 | 118 | 203 | 113 | 115 |
| COc1cccc(N/N=C(\c2cc(OC)c(OC)c(OC)c2)c2nc(-c3ccccc3)n[nH]c2=O)c1 | 13.7 | 19.3 | 12.7 | 8.3 | 8.6 |
| COc1cc(-c2nn(-c3ccc(Cl)cc3)c3nnc(-c4ccc(Cl)cc4)nc23)cc(OC)c1OC | 222 | 126 | 190 | 155 | 68.9 |
| COc1ccc(-c2n[nH]c(=O)c(/C(=N/Nc3ccccc3OC)c3cc(OC)c(OC)c(OC)c3)n2)cc1 | 250 | 141 | 148 | 250 | 54.6 |
| COc1ccc(-c2n[nH]c(=O)c(/C(=N/Nc3ccc(Cl)cc3)c3cc(OC)c(OC)c(OC)c3)n2)cc1 | 238 | 50.1 | 41.3 | 18.5 | 20.2 |
| COc1ccc(-c2nnc3c(n2)c(-c2cc(OC)c(OC)c(OC)c2)nn3-c2ccc(OC)cc2)cc1 | 229 | 118 | 186 | 113 | 124 |
| COc1cccc(-n2nc(-c3cc(OC)c(OC)c(OC)c3)c3nc(-c4cc(OC)c(OC)c(OC)c4)nnc32)c1 | 141 | 109 | 164 | 163 | 48.3 |
| COc1ccc(-n2nc(-c3cc(OC)c(OC)c(OC)c3)c3nc(-c4ccccc4)nnc32)cc1 | 150 | 100 | 84.4 | 39 | 117 |
| COc1cc(/C(=N\Nc2ccccc2)c2nc(-c3ccc(Cl)cc3)n[nH]c2=O)cc(OC)c1OC | 33.1 | 37.7 | 17.5 | 22.1 | 10.8 |
| COc1ccc(-c2n[nH]c(=O)c(/C(=N/Nc3cccc(OC)c3)c3cc(OC)c(OC)c(OC)c3)n2)cc1 | 250 | 132 | 162 | 250 | 68.7 |
| COc1ccc(N/N=C(\c2cc(OC)c(OC)c(OC)c2)c2nc(-c3ccc(Cl)cc3)n[nH]c2=O)cc1 | 8.33 | 9.16 | 7.5 | 2.34 | 9.49 |
| COc1cc(N/N=C(\c2cc(OC)c(OC)c(OC)c2)c2nc(-c3cc(OC)c(OC)c(OC)c3)n[nH]c2=O)cc(OC)c1OC | 118 | 158 | 94.3 | 162 | 53.8 |
| COc1cc(/C=C(/NC(=O)c2ccc(Cl)cc2)C(=O)NN)cc(OC)c1OC | 174 | 130 | 166 | 161 | 134 |

| SMILES | IC50 (K562 [1]) [µM] | IC50 (CCRF-CEM [2]) [µM] | IC50 (K562 [3]) [µM] | IC50 (A549) [µM] | IC50 (CCRF-CEM [4]) [µM] |
| --- | --- | --- | --- | --- | --- |
| COc1cc(/C(=N\Nc2ccc(Cl)cc2)c2nc(-c3ccc(Cl)cc3)n[nH]c2=O)cc(OC)c1OC | 12.5 | 37.7 | 10.2 | 3.81 | 7.67 |
| COc1ccc(-n2nc(-c3cc(OC)c(OC)c(OC)c3)c3nc(-c4cc(OC)c(OC)c(OC)c4)nnc32)cc1 | 161 | 118 | 66.2 | 75.6 | 36.9 |
| COc1cc(-c2nnc3c(n2)c(-c2cc(OC)c(OC)c(OC)c2)nn3-c2cc(OC)c(OC)c(OC)c2)cc(OC)c1OC | 250 | 201 | 241 | 194 | 246 |
| COc1cc(-c2nn(-c3ccccc3)c3nnc(-c4ccccc4)nc23)cc(OC)c1OC | 216 | 108 | 169 | 86.6 | 109 |
| COc1ccc(-c2nnc3c(n2)c(-c2cc(OC)c(OC)c(OC)c2)nn3-c2ccccc2OC)cc1 | 155 | 119 | 178 | 6.58 | 105 |
| COc1ccc(N/N=C(\c2cc(OC)c(OC)c(OC)c2)c2nc(-c3cc(OC)c(OC)c(OC)c3)n[nH]c2=O)cc1 | 8.91 | 34.6 | 18.7 | 3.39 | 5.71 |
| COc1cc(Cc2nc(-c3cc(OC)c(OC)c(OC)c3)n[nH]c2=O)cc(OC)c1OC | 138 | 129 | 82.1 | 117 | 38.4 |
| COc1cc(Cc2nc(-c3ccccc3)n[nH]c2=O)cc(OC)c1OC | 3.88 | 3.21 | 1.17 | 3.46 | 2.71 |
| COc1cc(/C(=N\Nc2ccc(Cl)cc2)c2nc(-c3ccccc3)n[nH]c2=O)cc(OC)c1OC | 38.4 | 46.8 | 12 | 8.55 | 25.1 |
| COc1ccc(-c2n[nH]c(=O)c(Cc3cc(OC)c(OC)c(OC)c3)n2)cc1 | 19.9 | 13.3 | 3.07 | 9.31 | 3.15 |
| COc1cccc(-n2nc(-c3cc(OC)c(OC)c(OC)c3)c3nc(-c4ccc(Cl)cc4)nnc32)c1 | 219 | 108 | 192 | 2.86 | 54.7 |
| COc1cc(-c2nn(-c3ccc(Cl)cc3)c3nnc(-c4ccccc4)nc23)cc(OC)c1OC | 173 | 156 | 250 | 57.3 | 150 |
| COc1ccccc1-n1nc(-c2cc(OC)c(OC)c(OC)c2)c2nc(-c3cc(OC)c(OC)c(OC)c3)nnc21 | 156 | 125 | 182 | 15 | 126 |
| COc1cc(/C=C(/NC(=O)c2cc(OC)c(OC)c(OC)c2)C(=O)NN)cc(OC)c1OC | 153 | 126 | 160 | 103 | 123 |
| COc1cc(/C=C(/NC(=O)c2ccccc2)C(=O)NN)cc(OC)c1OC | 162 | 121 | 162 | 164 | 124 |
| COc1ccc(C(=O)N/C(=C/c2cc(OC)c(OC)c(OC)c2)C(=O)NN)cc1 | 167 | 147 | 172 | 134 | 144 |
| COc1cc(/C(=N\Nc2ccccc2)c2nc(-c3ccccc3)n[nH]c2=O)cc(OC)c1OC | 19.3 | 18.2 | 11.5 | 7.14 | 10.6 |
| COc1cccc(-n2nc(-c3cc(OC)c(OC)c(OC)c3)c3nc(-c4ccccc4)nnc32)c1 | 159 | 99.3 | 117 | 0.61 | 8.41 |
| COc1ccc(N/N=C(\c2cc(OC)c(OC)c(OC)c2)c2nc(-c3ccccc3)n[nH]c2=O)cc1 | 11 | 9.46 | 6.27 | 3.06 | 4.16 |
| COc1ccc(-c2nnc3c(n2)c(-c2cc(OC)c(OC)c(OC)c2)nn3-c2cccc(OC)c2)cc1 | 174 | 184 | 115 | 124 | 54.5 |
